Values after ≈ are worked out from the molar mass of the structure shown.
Key:
[1] = Inhibition of N-terminus His-tagged Francisella tularensis subsp. Tularensis Schu4 Fab1 expressed in Escherichia coli […] (DE3) cells assessed as conversion of crotonyl-CoA and NADH to butyryl-CoA and NAD+ preincubated for 30 mins by fluorescence analysis; set-up: species or system Francisella tularensis subsp. tularensis SCHU S4
How it was run: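 Experimental Ki came from varying crotonyl-CoA against inhibitor concentration at saturating NADH (200 µM). Calculated Ki used Cheng-Prusoff, IC50 = Ki(1+[S]/Km), with [S]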

Francisella tularensis = test: Antimicrobial activity against Francisella tularensis Utah 112 measured after overnight incubation by microdilution method; assay type: functional
Staphylococcus aureus [2] = test: Antimicrobial activity against Staphylococcus aureus ATCC 29213 measured after overnight incubation by microdilution method; assay type: functional
Staphylococcus aureus [3] = test: Antimicrobial activity against methicillin-resistant Staphylococcus aureus ATCC 43300 measured after overnight incubation by microdilution method; assay type: functional
Escherichia coli [4] = test: Antimicrobial activity against wild-type Escherichia coli BW25113 measured after overnight incubation by microdilution method; assay type: functional
Escherichia coli [5] = test: Antimicrobial activity against TolC-deficient Escherichia coli measured after overnight incubation by microdilution method; assay type: functional

Row | Structure (SMILES) | IC50 [1] [nM] | MBC (Francisella tularensis) [µg/mL] | MIC (Francisella tularensis) [µg/mL] | MIC (Staphylococcus aureus [2]) [µg/mL] | MIC (Staphylococcus aureus [3]) [µg/mL] | MIC (Escherichia coli [4]) [µg/mL] | MIC (Escherichia coli [5]) [µg/mL] | Ki [1] [nM] | MBC (Staphylococcus aureus [2]) [µg/mL] | MBC (Staphylococcus aureus [3]) [µg/mL] | MBC (Escherichia coli [5]) [µg/mL]
1 | COc1ccc(Cn2cnc3cc4c(cc32)CCC4)cc1C | 5 | 12.5 (≈ 42.8 µM) | 5.5 (≈ 18.8 µM) | > 12.5 | > 12.5 | > 12.5 | 12.5 (≈ 42.8 µM) |  |  |  | 
2 | c1cc2c(cc1Cn1cnc3cc4c(cc31)CCCC4)OCO2 | 320 | 18.8 (≈ 61.4 µM) | 4.7 (≈ 15.3 µM) | 4.7 (≈ 15.3 µM) | 6.3 (≈ 20.6 µM) | > 12.5 | 9.4 (≈ 30.7 µM) | 330 | > 25 | > 25 | 25 (≈ 81.6 µM)
3 | Cc1cc2ncn(C(C)c3ccc(Cl)c(Cl)c3)c2cc1C (stereo not given) | 370 |  | > 12.5 | 12.5 (≈ 39.2 µM) | 12.5 (≈ 39.2 µM) | > 12.5 | 6.3 (≈ 19.7 µM) |  |  |  | 
4 | CC(c1ccc(Cl)c(Cl)c1)n1cnc2cc3c(cc21)COC3 (stereo not given) | 890 |  | > 12.5 | > 12.5 | > 12.5 | > 12.5 | > 12.5 |  |  |  | 
5 | COc1ccc(Cn2cnc3cc4c(cc32)CCCC4)cc1C | 140 | 6.3 (≈ 20.6 µM) | 3.1 (≈ 10.1 µM) | 6.3 (≈ 20.6 µM) | 12.5 (≈ 40.8 µM) | > 12.5 | 4.7 (≈ 15.3 µM) | 130 | 25 (≈ 81.6 µM) |  | 9.4 (≈ 30.7 µM)
6 | COc1ccc(Cn2cnc3cc4c(cc32)CCCC4)cc1OC | 1360 |  | > 12.5 | > 12.5 | > 12.5 | > 12.5 | > 12.5 | 1430 |  |  | 
7 | CC(c1ccc(Cl)c(Cl)c1)n1cnc2cc3c(cc21)CCC3 (stereo not given) | 18 | 9.4 (≈ 28.4 µM) | 3.9 (≈ 11.8 µM) | 5.5 (≈ 16.6 µM) | 6.3 (≈ 19 µM) | > 12.5 | 3.1 (≈ 9.36 µM) |  | > 25 | 12.5 (≈ 37.7 µM) | 12.5 (≈ 37.7 µM)
8 | CC(c1ccc(Cl)c(Cl)c1)n1cnc2cc3c(cc21)CC(C)(C)C3 (stereo not given) | 240 |  | > 12.5 | 4.7 (≈ 13.1 µM) | 4.7 (≈ 13.1 µM) | > 12.5 | > 12.5 |  | > 12.5 | > 12.5 | > 25
9 | Cc1cc2ncn(Cc3ccc(Cl)c(Cl)c3)c2cc1C | 300 |  | 7.8 (≈ 25.6 µM) |  | 50 (≈ 164 µM) | > 200 | 6.25 (≈ 20.5 µM) |  |  |  | 
10 | CC(c1ccc(Cl)c(Cl)c1)n1cnc2cc3c(cc21)CCCC3 (stereo not given) | 14 | 25 (≈ 72.4 µM) | 3.1 (≈ 8.98 µM) | 3.1 (≈ 8.98 µM) | 3.1 (≈ 8.98 µM) | > 12.5 |  |  | 25 (≈ 72.4 µM) | 25 (≈ 72.4 µM) | 12.5 (≈ 36.2 µM)

From ChEMBL document CHEMBL3396952, “Structural and biological evaluation of a novel series of benzimidazole inhibitors of Francisella tularensis enoyl-ACP reductase (FabI)” (Bioorg Med Chem Lett, 2015)
